The subject of one experiment is NCI-H23. In words: Antiproliferative activity against human NCI-H23 cells by SRB method. The experiment is classed as functional. The essentials: (§1)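 GI50 against human cancer cell lines is the mean of three independent experiments.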
Experiment [1] in a line: Antiproliferative activity against human HCT15 cells by SRB method. To be noted: HCT-15. The experiment is classed as functional. The essentials: as §1
Experiment [2] is described as follows: Antiproliferative activity against human NUGC3 cells by SRB method. The experiment is classed as functional. To be noted: NUGC-3. In outline: as §1
A further experiment relates to MDA-MB-231. In words: Antiproliferative activity against human MDA-MB-231 cells by SRB method. The class given is functional. The essentials:
as §1

The next experiment deals with PC-3. The experiment is described as follows: Antiproliferative activity against human PC3 cells by SRB method. The experiment is classed as functional. The essentials: as §1
In the next experiment the test system is ACHN. The experiment is described as follows: Antiproliferative activity against human ACHN cells by SRB method. The experiment is classed as functional. The essentials: as §1
Experiment [3] in a line: Inhibition of NF-kappaB in mouse RAW264.7 cells incubated for 2 hrs prior to LPS challenge measured after 16 hrs by SEAP assay. The class given is cell-based. In outline:
(§2)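 Reporter cells: RAW 264.7 carrying stably integrated pNF-κB-SEAP-NPT, or THP-1 transfected with pNF-κB-SEAP. Cells were pretreated with compound for 2 h, then stimulated with LPS (1 µg/ml) for 16 h. Culture-medium aliquots were heated at 65 °C for 5 min and incubated with 4-methylumbelliferyl phosphate (500 µM) in the dark for 1 h. Fluorescence was read at ex 360/em 449 nm as RFU. IC50 is the mean of three experiments.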

In experiment [4] the target is Nuclear factor NF-kappa-B complex (Homo sapiens, UniProt P19838+Q00653+Q04206). The experiment is described as follows: Inhibition of NF-kappaB in human THP1 cells incubated for 2 hrs prior to LPS challenge measured after 16 hrs by SEAP assay. The experiment is classed as cell-based, THP-1. In outline:
as §2

Molecules are shown by their SMILES. Bounds are passed on as bounds.

Nuclear factor NF-kappa-B complex, sequence (P19838 1-433 limits assumed): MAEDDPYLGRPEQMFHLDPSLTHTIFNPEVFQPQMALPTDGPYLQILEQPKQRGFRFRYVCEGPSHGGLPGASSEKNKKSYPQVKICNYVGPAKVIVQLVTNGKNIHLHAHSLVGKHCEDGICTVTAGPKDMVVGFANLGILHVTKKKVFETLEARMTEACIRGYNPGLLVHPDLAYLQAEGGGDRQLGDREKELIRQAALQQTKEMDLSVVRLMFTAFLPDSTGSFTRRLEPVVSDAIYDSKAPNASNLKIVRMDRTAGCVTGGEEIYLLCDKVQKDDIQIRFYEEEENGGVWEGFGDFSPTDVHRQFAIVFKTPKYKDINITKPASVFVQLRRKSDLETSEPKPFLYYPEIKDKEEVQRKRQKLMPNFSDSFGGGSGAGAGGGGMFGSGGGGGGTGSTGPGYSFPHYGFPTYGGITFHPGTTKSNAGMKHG
Nuclear factor NF-kappa-B complex, sequence (Q00653 1-454 limits assumed): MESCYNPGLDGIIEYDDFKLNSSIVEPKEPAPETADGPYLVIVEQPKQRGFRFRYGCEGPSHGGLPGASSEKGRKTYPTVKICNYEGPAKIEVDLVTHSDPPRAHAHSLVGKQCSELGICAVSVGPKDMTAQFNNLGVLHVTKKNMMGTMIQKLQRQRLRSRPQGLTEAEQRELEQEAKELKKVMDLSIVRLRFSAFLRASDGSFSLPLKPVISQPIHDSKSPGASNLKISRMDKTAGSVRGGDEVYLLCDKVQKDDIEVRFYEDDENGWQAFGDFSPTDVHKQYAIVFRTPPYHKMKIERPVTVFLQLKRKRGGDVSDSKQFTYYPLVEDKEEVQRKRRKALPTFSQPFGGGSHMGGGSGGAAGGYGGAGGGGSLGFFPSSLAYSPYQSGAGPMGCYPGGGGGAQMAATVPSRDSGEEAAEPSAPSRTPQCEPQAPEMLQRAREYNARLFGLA
Nuclear factor NF-kappa-B complex, sequence (Q04206 whole entry): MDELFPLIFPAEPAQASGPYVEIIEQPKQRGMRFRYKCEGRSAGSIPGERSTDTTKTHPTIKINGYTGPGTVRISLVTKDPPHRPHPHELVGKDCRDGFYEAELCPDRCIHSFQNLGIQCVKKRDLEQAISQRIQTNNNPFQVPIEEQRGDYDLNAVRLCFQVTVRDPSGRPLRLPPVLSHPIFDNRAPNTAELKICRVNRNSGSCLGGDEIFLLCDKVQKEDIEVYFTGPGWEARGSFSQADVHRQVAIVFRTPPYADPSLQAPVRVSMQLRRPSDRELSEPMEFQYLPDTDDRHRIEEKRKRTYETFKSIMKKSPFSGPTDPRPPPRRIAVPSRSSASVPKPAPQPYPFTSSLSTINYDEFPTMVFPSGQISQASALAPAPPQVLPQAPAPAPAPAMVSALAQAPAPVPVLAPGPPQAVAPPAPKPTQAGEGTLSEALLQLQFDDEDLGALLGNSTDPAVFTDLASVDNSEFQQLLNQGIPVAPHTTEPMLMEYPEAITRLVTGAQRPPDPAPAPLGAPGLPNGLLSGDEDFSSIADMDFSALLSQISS

Turning to `CC(C)CCOc1cccc(O)c1C(=O)/C=C/c1ccc(O)cc1`, the GI50 with NCI-H23 is 12.1 µM; in experiment [1] it was 10.6 µM; in experiment [2], 12.4 µM; with MDA-MB-231, 10.3 µM; in the experiment with PC-3 it was 11.5 µM; in the experiment with ACHN, 11.3 µM. In experiment [3], this molecule came in with an IC50 of 10 µM.

`CCCCCCOc1cccc(O)c1C(=O)/C=C/c1ccc(O)cc1`: the GI50 (in the experiment with NCI-H23; in experiment [1]; in experiment [2]; in the experiment with MDA-MB-231; in the experiment on PC-3; with ACHN) was more than 30 µM throughout.

`O=C(/C=C/c1ccc(O)cc1)c1c(O)cccc1OCC1CCCCC1`: the GI50 (in the experiment with NCI-H23; in experiment [1]; in experiment [2]; in the experiment with MDA-MB-231; with PC-3; in the experiment on ACHN) was more than 30 µM in each case.

On to `O=C(/C=C/c1ccc(O)cc1)c1c(O)cccc1OCc1ccccc1`, for which the GI50 (in the experiment on NCI-H23; in experiment [1]; in experiment [2]; in the experiment with MDA-MB-231; with PC-3; with ACHN) was more than 30 µM each time.

Consider `O=C(/C=C/c1ccc(O)cc1)c1c(O)cccc1OCC1CCCC1`, for which the concentration for 50% growth inhibition (GI50) in the experiment with NCI-H23 worked out at 3.16 µM; in experiment [1], 3.41 µM; in experiment [2], 2.14 µM; with MDA-MB-231 it was 3.41 µM; in the experiment on PC-3 it was 3.04 µM; in the experiment on ACHN, 3.51 µM. This molecule displayed an IC50 in experiment [4] of 13 µM.

Take `CC(C)CCCOc1cccc(O)c1C(=O)/C=C/c1ccc(O)cc1`: the GI50 in the experiment with NCI-H23 stood at 11.3 µM; in experiment [1], 11.6 µM; in experiment [2], 3.52 µM; with MDA-MB-231, 3.48 µM; in the experiment with PC-3, 3.6 µM; in the experiment on ACHN it was 3.63 µM. This molecule returned an IC50 in experiment [4] of 11 µM.

Turning to `CCCCOc1cccc(O)c1C(=O)/C=C/c1ccc(O)cc1`, the GI50 (with NCI-H23; in experiment [1]; in experiment [2]; with MDA-MB-231; in the experiment with PC-3; in the experiment on ACHN) was more than 30 µM in each case. Moreover, in experiment [4], the IC50 was more than 30 µM.

On to `CC(C)(C)CCOc1cccc(O)c1C(=O)/C=C/c1ccc(O)cc1`, for which the GI50 in the experiment on NCI-H23 stood at 3.13 µM; in experiment [1], 3.43 µM; in experiment [2], 3.3 µM; with MDA-MB-231, 2.38 µM; in the experiment with PC-3, 3.22 µM; in the experiment on ACHN, 3.14 µM. In experiment [4], this molecule registered an IC50 of 3 µM.

Regarding `CC(C)COc1cccc(O)c1C(=O)/C=C/c1ccc(O)cc1`, the GI50 in the experiment with NCI-H23 was 3.22 µM; in experiment [1], 2.6 µM; in experiment [2], 2.98 µM; in the experiment with MDA-MB-231 it was 3.52 µM; in the experiment on PC-3, 2.97 µM; in the experiment on ACHN, 3.29 µM. The same molecule gave an IC50 in experiment [4] of 8 µM.

Take `CCC(CC)COc1cccc(O)c1C(=O)/C=C/c1ccc(O)cc1`: the GI50 with NCI-H23 was determined as 3.21 µM; in experiment [1] it was 3.42 µM; in experiment [2] it was 1.96 µM; in the experiment on MDA-MB-231, 3.13 µM; in the experiment on PC-3, 3.39 µM; in the experiment with ACHN, 3.37 µM. Also, in experiment [4], the IC50 is 12 µM.

Regarding `CC(C)=CCOc1cccc(O)c1C(=O)/C=C/c1ccc(O)cc1`, the GI50 (in the experiment with NCI-H23; in experiment [1]; in experiment [2]; in the experiment on MDA-MB-231; in the experiment on PC-3; with ACHN) was more than 30 µM throughout. In experiment [4], this molecule displayed an IC50 of more than 30 µM.

Turning to `O=C(/C=C/c1ccc(O)cc1)c1c(O)cccc1OCCC1CCCC1`, the GI50 is 3.37 µM in the experiment on NCI-H23; 3.31 µM in experiment [1]; 3.2 µM in experiment [2]; 3.34 µM in the experiment on MDA-MB-231; 3.48 µM in the experiment on PC-3; 3.4 µM with ACHN. This molecule also displayed an IC50 in experiment [4] of 18 µM.

With `O=C(/C=C/c1ccc(O)cc1)c1c(O)cccc1OCCC1CCCCC1`, the GI50 (in the experiment on NCI-H23; in experiment [1]; in experiment [2]; in the experiment on MDA-MB-231; in the experiment on PC-3; in the experiment on ACHN) was more than 30 µM in each case. For the same molecule, in experiment [4], the IC50 is more than 30 µM.

As to `O=C(/C=C/c1ccc(O)cc1)c1c(O)cccc1OCC12CC3CC(CC(C3)C1)C2`, the GI50 (in the experiment on NCI-H23; in experiment [1]; in experiment [2]; with MDA-MB-231; with PC-3; with ACHN) was more than 30 µM throughout. The molecule also had an IC50 in experiment [4] of more than 30 µM.

Take `CC(C)(C)CCOc1cccc(O)c1C(=O)/C=C/c1ccc(C(=O)O)cc1`: the GI50 in the experiment on NCI-H23 worked out at 4.77 µM; in experiment [1], 2.17 µM; in experiment [2] it was 5.44 µM; in the experiment with MDA-MB-231, 11.2 µM; in the experiment on PC-3, 6.5 µM; in the experiment on ACHN, 8.45 µM. This molecule displayed an IC50 in experiment [4] of 2.8 µM.

Turning to `CC(C)(C)CCOc1cccc(O)c1C(=O)/C=C/c1ccc(S(N)(=O)=O)cc1`, the concentration for 50% growth inhibition (GI50) amounted to 2.95 µM in the experiment with NCI-H23; 2.93 µM in experiment [1]; 1.17 µM in experiment [2]; 2.11 µM with MDA-MB-231; 3.25 µM in the experiment on PC-3; 3.3 µM with ACHN. The molecule also gave an IC50 in experiment [4] of 1.2 µM.

In the case of `COc1cccc(OCCC(C)(C)C)c1C(=O)/C=C/c1ccc(O)cc1`, the GI50 (in the experiment on NCI-H23; in experiment [1]; in experiment [2]; in the experiment on MDA-MB-231; with PC-3; in the experiment with ACHN) was more than 30 µM in each case. The molecule further registered an IC50 in experiment [4] of more than 30 µM.

On to `CC(C)(C)CCOc1cccc(O)c1C(=O)CCc1ccc(O)cc1`, for which the concentration for 50% growth inhibition (GI50) (in the experiment with NCI-H23; in experiment [1]; in experiment [2]; in the experiment on MDA-MB-231; with PC-3; with ACHN) was more than 30 µM throughout. In addition, the IC50 in experiment [4] was more than 30 µM.

The molecule `COc1cccc2c1C(=O)c1c(O)c3c(c(O)c1C2=O)C[C@@](O)(C(=O)CO)C[C@@H]3O[C@H]1C[C@H](N)[C@H](O)[C@H](C)O1` [DOXORUBICIN] gave a GI50 in experiment [2] of 1 µM.

For the origin of these results see ChEMBL document CHEMBL3286164, “Anti-proliferative effect of chalcone derivatives through inactivation of NF-κB in human cancer cells” (Bioorg Med Chem, 2014).
